Experimental data reported in ChEMBL document CHEMBL3044834, “Novel protoporphyrinogen oxidase inhibitors: 3H-pyrazolo[3,4-d][1,2,3]triazin-4-one derivatives” (J Agric Food Chem, 2008).

How the values were obtained:
Amaranthus retroflexus [1] = test: Herbicidal activity against Amaranthus retroflexus assessed as inhibition of fresh weed plant weight at 93.75 g/ha using pre-emergence treatment protocol; assay type: functional
[2] = tested on: Brassica rapa subsp. oleifera; test: Herbicidal activity against Brassica rapa subsp. oleifera assessed as inhibition of fresh weed plant weight at 187.5 g/ha using pre-emergence treatment protocol; assay type: functional
Digitaria sanguinalis [3] = test: Herbicidal activity against Digitaria sanguinalis (hairy crabgrass) assessed as inhibition of fresh weed plant weight at 22.5 g/ha using pre-emergence treatment protocol; assay type: functional
Amaranthus retroflexus [4] = test: Herbicidal activity against Amaranthus retroflexus assessed as inhibition of fresh weed plant weight at 45 g/ha using pre-emergence treatment protocol; assay type: functional
[5] = tested on: Brassica rapa subsp. oleifera; test: Herbicidal activity against Brassica rapa subsp. oleifera assessed as inhibition of fresh weed plant weight at 45 g/ha using pre-emergence treatment protocol; assay type: functional
Echinochloa crus-galli [6] = test: Herbicidal activity against Echinochloa crus-galli (barnyard grass) assessed as inhibition of fresh weed plant weight at 187.5 g/ha using pre-emergence treatment protocol; assay type: functional
Procedure, shortened: (§1)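 Test compounds made up as emulsions by dissolving in 100 µL N,N-dimethylformamide, then adding a little Tween 20 and water. For post-emergence, weed seedlings at one leaf and one stem were sprayed at the same rates as the pre-emergence test. Fresh weight was recorded 15 days after treatment and expressed as percent inhibition versus controls. All treatments were run in triplicate.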

[7] = target: T1, Protoporphyrinogen IX oxidase (Zea mays, UniProt Q9M629); test: Inhibition of protoporphyrinogen oxidase in Zea mays (maize) seedlings leaves etioplasts using protoporphyrinogen IX incubated for 30 min by fluorescence spectroscopy
T1 sequence (Q9M629 whole entry): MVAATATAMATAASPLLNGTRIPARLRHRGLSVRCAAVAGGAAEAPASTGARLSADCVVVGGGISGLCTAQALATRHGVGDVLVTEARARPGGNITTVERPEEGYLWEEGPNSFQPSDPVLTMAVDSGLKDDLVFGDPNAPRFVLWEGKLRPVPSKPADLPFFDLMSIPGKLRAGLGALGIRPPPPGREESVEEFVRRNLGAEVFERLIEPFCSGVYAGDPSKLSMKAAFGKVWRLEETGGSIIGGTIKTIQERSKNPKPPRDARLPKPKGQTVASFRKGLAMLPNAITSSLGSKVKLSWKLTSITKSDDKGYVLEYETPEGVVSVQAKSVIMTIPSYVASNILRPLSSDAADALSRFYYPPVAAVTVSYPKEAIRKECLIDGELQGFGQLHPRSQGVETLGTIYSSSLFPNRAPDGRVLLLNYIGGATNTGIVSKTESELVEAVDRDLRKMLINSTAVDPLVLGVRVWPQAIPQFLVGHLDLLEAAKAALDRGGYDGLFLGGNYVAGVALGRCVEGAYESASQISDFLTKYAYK

Digitaria sanguinalis [8] = test: Herbicidal activity against Digitaria sanguinalis (hairy crabgrass) assessed as inhibition of fresh weed plant weight at 93.75 g/ha using pre-emergence treatment protocol; assay type: functional
Echinochloa crus-galli [9] = test: Herbicidal activity against Echinochloa crus-galli (barnyard grass) assessed as inhibition of fresh weed plant weight at 45 g/ha using pre-emergence treatment protocol; assay type: functional
Amaranthus retroflexus [10] = test: Herbicidal activity against Amaranthus retroflexus assessed as inhibition of fresh weed plant weight at 187.5 g/ha using pre-emergence treatment protocol; assay type: functional
Digitaria sanguinalis [11] = test: Herbicidal activity against Digitaria sanguinalis (hairy crabgrass) assessed as inhibition of fresh weed plant weight at 187.5 g/ha using pre-emergence treatment protocol; assay type: functional
Echinochloa crus-galli [12] = test: Herbicidal activity against Echinochloa crus-galli (barnyard grass) assessed as inhibition of fresh weed plant weight at 93.75 g/ha using pre-emergence treatment protocol; assay type: functional
[13] = tested on: Brassica rapa subsp. oleifera; test: Herbicidal activity against Brassica rapa subsp. oleifera assessed as inhibition of fresh weed plant weight at 93.75 g/ha using pre-emergence treatment protocol; assay type: functional
Echinochloa crus-galli [14] = test: Herbicidal activity against Echinochloa crus-galli (barnyard grass) assessed as inhibition of fresh weed plant weight at 22.5 g/ha using pre-emergence treatment protocol; assay type: functional; procedure, shortened: as §1
Amaranthus retroflexus [15] = test: Herbicidal activity against Amaranthus retroflexus assessed as inhibition of fresh weed plant weight at 22.5 g/ha using pre-emergence treatment protocol; assay type: functional
[16] = tested on: Brassica rapa subsp. oleifera; test: Herbicidal activity against Brassica rapa subsp. oleifera assessed as inhibition of fresh weed plant weight at 22.5 g/ha using pre-emergence treatment protocol; assay type: functional
Digitaria sanguinalis [17] = test: Herbicidal activity against Digitaria sanguinalis (hairy crabgrass) assessed as inhibition of fresh weed plant weight at 45 g/ha using pre-emergence treatment protocol; assay type: functional

Question: With `C#CCN1C(=O)COc2cc(F)c(N3C(=O)C4=C(CCCC4)C3=O)cc21` [FLUMIOXAZIN] as the compound, how does the inhibition at 93.75 g/ha (Amaranthus retroflexus [1]) read?
Answer: Its inhibition at 93.75 g/ha is 100%.

Question: What about the inhibition at 187.5 g/ha [2] of the same compound?
Answer: Its inhibition at 187.5 g/ha is 100%.

Question: What about the inhibition at 22.5 g/ha (Digitaria sanguinalis [3]) of the same compound?
Answer: The inhibition at 22.5 g/ha was 85.4%.

Question: What about the inhibition at 45 g/ha (Amaranthus retroflexus [4]) of the same compound?
Answer: The inhibition at 45 g/ha was 100%.

Question: And the inhibition at 45 g/ha [5]?
Answer: The inhibition at 45 g/ha was 100%.

Question: And the inhibition at 187.5 g/ha (Echinochloa crus-galli [6])?
Answer: Its inhibition at 187.5 g/ha is 100%.

Question: And the IC50 [7]?
Answer: Its IC50 is 3.24 nM.

Question: What about the inhibition at 93.75 g/ha (Digitaria sanguinalis [8]) of the same compound?
Answer: Its inhibition at 93.75 g/ha is 100%.

Question: What about the inhibition at 45 g/ha (Echinochloa crus-galli [9]) of the same compound?
Answer: Its inhibition at 45 g/ha is 71.4%.

Question: What about the inhibition at 187.5 g/ha (Amaranthus retroflexus [10]) of the same compound?
Answer: The inhibition at 187.5 g/ha was 100%.

Question: What about the inhibition at 187.5 g/ha (Digitaria sanguinalis [11]) of the same compound?
Answer: The inhibition at 187.5 g/ha was 100%.

Question: And the inhibition at 93.75 g/ha (Echinochloa crus-galli [12])?
Answer: Its inhibition at 93.75 g/ha is 100%.

Question: And the inhibition at 93.75 g/ha [13]?
Answer: The inhibition at 93.75 g/ha was 100%.

Question: And the inhibition at 22.5 g/ha (Echinochloa crus-galli [14])?
Answer: The inhibition at 22.5 g/ha was 40.9%.

Question: And the inhibition at 22.5 g/ha (Amaranthus retroflexus [15])?
Answer: Its inhibition at 22.5 g/ha is 100%.

Question: What about the inhibition at 22.5 g/ha [16] of the same compound?
Answer: The inhibition at 22.5 g/ha was 92.6%.

Question: What about the inhibition at 45 g/ha (Digitaria sanguinalis [17]) of the same compound?
Answer: Its inhibition at 45 g/ha is 100%.
